Data set [1] deals with Mus musculus. Description: Anticonvulsant activity against pentylenetetrazole-induced seizure in albino Swiss (CD-1) mouse assessed as decrease in seizure episodes at 100 mg/kg, ip administered 60 mins prior to PTZ challenge. In kind it is functional. The note with it: route intraperitoneal. The gist of the method: (§1)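 Male CD-1 mice, 18–22 g, given compound or vehicle i.p. 60 min before PTZ 100 mg/kg s.c. Each mouse observed alone for 30 min for clonic seizures: whole-body clonus over 3 s with loss of righting reflex. Read-outs: latency to first clonus, number of seizure episodes, and deaths within 30 min. Groups of 7–10 mice, compared with vehicle.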

For data set [2], the system named is Mus musculus. The data set is described as follows: Anticonvulsant activity against pentylenetetrazole-induced seizure in albino Swiss (CD-1) mouse assessed as decrease in mortality rate at 100 mg/kg, ip administered 60 mins prior to PTZ challenge. In kind it is functional. As to conditions: route intraperitoneal. The gist of the method: as §1
Data set [3] concerns Mus musculus. Description: Anticonvulsant activity against pentylenetetrazole-induced seizure in albino Swiss (CD-1) mouse assessed as delay in onset of seizures at 100 mg/kg, ip administered 60 mins prior to PTZ challenge. In kind it is functional. As to conditions: route intraperitoneal. The gist of the method:
as §1

Data set [4] deals with T1, GABA transporter 3 (Mus musculus, UniProt P31649).
T1 sequence (P31649 whole entry): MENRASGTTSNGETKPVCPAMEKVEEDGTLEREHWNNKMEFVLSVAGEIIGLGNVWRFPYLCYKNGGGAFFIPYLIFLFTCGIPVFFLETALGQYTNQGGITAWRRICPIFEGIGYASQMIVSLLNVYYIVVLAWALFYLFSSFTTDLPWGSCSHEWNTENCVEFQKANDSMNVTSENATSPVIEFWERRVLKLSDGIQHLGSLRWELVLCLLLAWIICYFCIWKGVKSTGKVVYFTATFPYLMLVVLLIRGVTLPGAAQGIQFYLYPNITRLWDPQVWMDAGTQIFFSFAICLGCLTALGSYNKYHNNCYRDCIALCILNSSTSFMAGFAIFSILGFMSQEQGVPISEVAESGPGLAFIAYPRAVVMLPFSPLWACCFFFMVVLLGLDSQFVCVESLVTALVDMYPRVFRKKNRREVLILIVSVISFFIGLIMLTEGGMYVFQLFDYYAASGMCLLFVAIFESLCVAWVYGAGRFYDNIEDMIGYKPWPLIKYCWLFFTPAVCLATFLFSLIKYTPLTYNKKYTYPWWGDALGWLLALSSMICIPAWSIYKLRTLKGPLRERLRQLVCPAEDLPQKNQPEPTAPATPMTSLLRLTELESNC
The data set is described as follows: Inhibition of mouse GAT3 expressed in HEK293 cells assessed as decrease in [3H]GABA uptake. Type of data set: cell-based.

The target in data set [5] is T2, Sodium- and chloride-dependent GABA transporter 1 (Mus musculus, UniProt P31648). The data set is described as follows: Inhibition of mouse GAT1 expressed in HEK293 cells assessed as decrease in [3H]GABA uptake. Type of data set: cell-based.
Data set [6] has as its target T3, GABA transporter 4 (Mus musculus, UniProt P31650).
T3 sequence (P31650 whole entry): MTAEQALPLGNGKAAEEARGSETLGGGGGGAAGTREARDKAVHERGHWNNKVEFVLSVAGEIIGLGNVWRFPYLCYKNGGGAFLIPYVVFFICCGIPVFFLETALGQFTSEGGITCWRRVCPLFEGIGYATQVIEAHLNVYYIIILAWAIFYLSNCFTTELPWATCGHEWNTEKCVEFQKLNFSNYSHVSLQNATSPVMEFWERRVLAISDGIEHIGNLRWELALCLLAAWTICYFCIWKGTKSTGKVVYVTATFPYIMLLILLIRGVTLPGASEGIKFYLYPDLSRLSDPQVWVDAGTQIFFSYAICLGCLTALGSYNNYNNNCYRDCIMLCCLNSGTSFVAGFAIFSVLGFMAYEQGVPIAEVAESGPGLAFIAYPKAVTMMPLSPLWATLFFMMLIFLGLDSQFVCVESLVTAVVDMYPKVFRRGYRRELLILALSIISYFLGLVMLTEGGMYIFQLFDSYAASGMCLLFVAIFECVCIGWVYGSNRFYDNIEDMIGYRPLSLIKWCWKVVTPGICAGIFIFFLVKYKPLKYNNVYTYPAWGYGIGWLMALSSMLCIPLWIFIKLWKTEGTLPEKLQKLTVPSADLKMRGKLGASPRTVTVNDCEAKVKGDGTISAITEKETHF
The data set is described as follows: Inhibition of mouse GAT4 expressed in HEK293 cells assessed as decrease in [3H]GABA uptake. In kind it is cell-based.

The target of data set [7] is Sodium- and chloride-dependent GABA transporter 1 (Mus musculus) (UniProt P31648). Description: Displacement of NO711 from mouse GAT1 expressed in HEK293 cells assessed as NO711 binding at 100 uM by LC-MS/MS analysis. In kind it is cell-based.
The target of data set [8] is T4, GABA transporter 2 (Mus musculus, UniProt P31651).
T4 sequence (P31651 whole entry): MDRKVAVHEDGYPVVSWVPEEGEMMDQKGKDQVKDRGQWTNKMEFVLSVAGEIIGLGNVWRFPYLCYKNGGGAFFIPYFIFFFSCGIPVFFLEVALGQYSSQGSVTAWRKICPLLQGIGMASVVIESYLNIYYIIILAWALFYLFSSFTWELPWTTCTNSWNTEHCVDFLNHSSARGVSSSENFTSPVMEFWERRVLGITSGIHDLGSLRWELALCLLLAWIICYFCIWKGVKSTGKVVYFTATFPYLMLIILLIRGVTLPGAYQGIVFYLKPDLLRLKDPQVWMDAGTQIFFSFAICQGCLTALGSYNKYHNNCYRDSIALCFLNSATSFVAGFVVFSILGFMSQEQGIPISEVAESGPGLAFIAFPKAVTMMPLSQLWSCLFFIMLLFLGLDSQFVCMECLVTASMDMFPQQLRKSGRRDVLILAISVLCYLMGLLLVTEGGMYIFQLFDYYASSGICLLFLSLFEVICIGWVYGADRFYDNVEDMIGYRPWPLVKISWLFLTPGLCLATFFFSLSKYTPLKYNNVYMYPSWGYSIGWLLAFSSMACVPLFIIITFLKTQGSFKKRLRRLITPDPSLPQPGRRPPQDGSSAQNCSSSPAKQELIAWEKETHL
The data set is described as follows: (§2) Inhibition of mouse GAT2 expressed in HEK293 cells assessed as decrease in [3H]GABA uptake. In kind it is cell-based.

Data set [9] is described as follows: Retardation factor of the compound using hexane/ethanol/TEA at ratio of 7:2:1 as solvent system by thin layer chromatography. Type of data set: physicochemical.
Data set [10] is described as follows: Retardation factor of the compound using 25%NH3/MeOH/DCM/PE at ratio of 45:225:600:90 as solvent system by thin layer chromatography. Type of data set: physicochemical.
In data set [11] the target is T2, Sodium- and chloride-dependent GABA transporter 1. The data set is described as follows: Displacement of NO711 from mouse GAT1 expressed in HEK293 cells by LC-MS/MS analysis. Type of data set: cell-based.
The subject of data set [12] is Mus musculus. Description: Anticonvulsant activity in albino Swiss (CD-1) mouse assessed as current intensity required to induce 50% tonic hind limb extensions at 100 mg/kg, ip after 60 mins by electroconvulsive threshold test (reference value: 6.61 mA). In kind it is functional, Hindlimb. As to conditions: route intraperitoneal.
The test system of data set [13] is Mus musculus. The data set is described as follows: Anticonvulsant activity against pilocarpine-induced seizure in albino Swiss (CD-1) mouse assessed as prolongation of latency time to death at 200 mg/kg, ip administered 60 mins before pilocarpine challenge. Type of data set: functional. As to conditions: route intraperitoneal. The method, boiled down: (§3)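 Male CD-1 mice dosed i.p. with compound or vehicle (1% Tween 80). Scopolamine butylbromide 1 mg/kg i.p. given 45 min before pilocarpine; pilocarpine 400 mg/kg i.p. given 60 min after compound. Observed 1 h. Latency to tonic-clonic seizure and latency to death recorded, cut-off 60 min. 7–8 mice per group, mean ± SEM, Student's t-test against vehicle.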

In data set [14] the test system is Mus musculus. The data set is described as follows: Antidepressant-like activity in albino Swiss (CD-1) mouse assessed as reduction in immobility time at 15 mg/kg, ip by forced swim test. As to conditions: route intraperitoneal. Type of data set: functional. The gist of the method: (§4)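 Compound or vehicle was given i.p. 60 min before the test. Each mouse was placed for 6 min in a glass cylinder (25 cm high, 10 cm diameter) holding 10 cm of water at 23–25 C. Immobility, meaning passive floating, was timed over the final 4 min. 7–8 mice per group; ANOVA with Dunnett's test.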

The subject of data set [15] is Mus musculus. Description: Anticonvulsant activity against pilocarpine-induced seizure in albino Swiss (CD-1) mouse assessed as prolongation of latency time to seizures at 100 mg/kg, ip administered 60 mins before pilocarpine challenge. In kind it is functional. As to conditions: route intraperitoneal. The method, boiled down:
(§5)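 CD-1 mice received compound or vehicle (1% Tween 80) i.p. 60 min before pilocarpine 400 mg/kg i.p. Scopolamine butylbromide 1 mg/kg i.p. was given 45 min before pilocarpine. 7–8 mice per group; Student's t-test versus vehicle; mean ± SEM.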

Data set [16] deals with Mus musculus. The data set is described as follows: Anticonvulsant activity against pilocarpine-induced seizure in albino Swiss (CD-1) mouse assessed as prolongation of latency time to seizures at 200 mg/kg, ip administered 60 mins before pilocarpine challenge. The note with it: route intraperitoneal. Type of data set: functional. The method, boiled down:
as §5

Data set [17] addresses T5, GABA transporter 2 (Mus musculus) (UniProt P31651).
T5 sequence (whole entry): T4 sequence (P31651 whole entry)
The data set is described as §2. Type of data set: cell-based. As to conditions: concentration not given here.

In data set [18] the test system is Mus musculus. Description: Anticonvulsant activity against pilocarpine-induced seizure in albino Swiss (CD-1) mouse assessed as prolongation of latency time to death at 100 mg/kg, ip administered 60 mins before pilocarpine challenge. Type of data set: functional. The note with it: route intraperitoneal. The method, boiled down: as §3
The subject of data set [19] is Mus musculus. Description: Antinociceptive activity in ip dosed albino Swiss (CD-1) mouse measured after 60 mins by hot plate test. In kind it is functional, organism-based. Background: In hot-plate and tail-flick tests a longer latency is read as antinociception.
For data set [20], the system named is Mus musculus. The data set is described as follows: Antidepressant-like activity in albino Swiss (CD-1) mouse assessed as reduction in immobility time at 30 mg/kg, ip by forced swim test. In kind it is functional. As to conditions: route intraperitoneal. The gist of the method:
as §4

We go through eight molecules from ChEMBL document CHEMBL3286252, “Synthesis, biological evaluation and structure-activity relationship of new GABA uptake inhibitors, derivatives of 4-aminobutanamides” (Eur J Med Chem, 2014).

Molecules are shown by their SMILES. Active and inactive are the calls of the source.

A word on the inhibition in vivo: it is the share of the control response that was lost under treatment. What is called IC50 is the concentration that inhibits the measured activity by half. By Ki is commonly meant the dissociation constant of the complex between target and ligand, obtained from inhibition or displacement. Lower therefore signals tighter binding. By inhibition is commonly meant the drop in the measured response relative to a control, in per cent.

In the case of `CCC1(C)CC(=O)NC1=O` (stereo not drawn) [ETHOSUXIMIDE], the inhibition in vivo at 100 mg/kg amounted to 64% in data set [1] and 75% in data set [2]. Further, in [3], the Activity came to 120%.

For the molecule `NCCC(NCCC=C(c1ccccc1)c1ccccc1)C(=O)NCc1ccccc1Cl` (stereo not drawn), the IC50 in data set [4] was 24 µM; in data set [5], 15.8 µM; in data set [6], 10.2 µM; in [8], 6.92 µM. Besides, the Activity in data set [7] came out at 53%. The Rf in [9] stood at 0.15.

With `NCCC(C(=O)NCc1ccccc1)N1CCN(C(c2ccccc2)c2ccccc2)CC1` (stereo not drawn), the Rf in [10] is reported as 0.15. For the same molecule, the IC50 is 26.9 µM in data set [4], 44.7 µM in data set [5], 58.9 µM in data set [6] and 38 µM in data set [8]. Also, in [7], the Activity amounted to 83%.

On to `CN(CCCC(c1ccccc1)c1ccccc1)C(CCN)C(=O)NCc1ccccc1Cl` (stereo not drawn), for which the IC50 in data set [4] was 19.1 µM; in data set [5] it was 12.6 µM; in [6] it was 11.5 µM; in data set [8] it was 7.76 µM. The molecule also showed a Ki in data set [11] of 21.4 µM. Besides, the Rf in data set [9] amounted to 0.15.

`NCCC(NCCC=C(c1ccccc1)c1ccccc1)C(=O)NCc1ccccc1` (stereo not drawn): the IC50 in data set [4] was 33.1 µM; in data set [5], 30.9 µM; in data set [6] it was 25.7 µM; in data set [8], 7.94 µM. In data set [11], this molecule gave a Ki of 17.4 µM. For the same molecule, in data set [9], the Rf is 0.16.

Consider `COc1ccc(C(OCCN2CCC[C@H](C(=O)O)C2)(c2ccc(OC)cc2)c2ccc(OC)cc2)cc1`, for which the CS50 in [12] turned out to be 7.95 mA. Further, the Activity was found to be 202.7% in data set [13], 158% in data set [15], 258.9% in data set [16] and 243.8% in [18]. In [14], the inhibition in vivo at 15 mg/kg came out at 12.1%. The inhibition in [17] turned out to be 56%. In addition, the outcome in [19] was inactive. Also, the inhibition in vivo at 30 mg/kg in [20] came out at 19.9%.

For `Cc1ccc(CNC(=O)C(CCN)N(C)CCCC(c2ccccc2)c2ccccc2)cc1` (stereo not drawn), the IC50 in [4] was 22.9 µM; in data set [5] it was 12.3 µM; in [6], 8.32 µM; in data set [8] it was 14.1 µM. This molecule gave a Ki in data set [11] of 15.5 µM. For the same molecule, the Rf in data set [9] stood at 0.17.

Consider `CN(CCCC(c1ccccc1)c1ccccc1)C(CCN)C(=O)NCc1ccc(Cl)cc1` (stereo not drawn), for which the IC50 in data set [4] is 21.4 µM; in data set [5], 17.4 µM; in data set [6], 14.5 µM; in [8] it was 17.4 µM. This molecule showed a Ki in data set [11] of 17.8 µM. Also, the Rf in [9] worked out at 0.1.
